Results as given in ChEMBL document CHEMBL3244396, “Synthesis and antileukemic activity of 5-substituted 2,3-dihydro-6,7-bis(hydroxymethyl)-1H-pyrrolizine diesters” (J Med Chem, 1977).

Legend:
[1] = system: P388; assay: Antitumor activity against mouse P388 cells allografted in female CDF1 mouse assessed as disease cures by measuring 30-days host survival at 100 mg/kg, ip administered daily for 9 days as saline with Tween-80 solution starting 24 hrs after tumor inoculation relative to control; type: functional; conditions: route intraperitoneal
Outline: (§1)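 P388 ascitic cell inoculum given ip to CDF1 mice of the sex in each line. Nine daily ip doses in saline with Tween-80 as vehicle, starting 24 h after inoculation. Median survival time expressed as %T/C (>125 significant); "cure" defined as 30-day survival.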

[2] = system: P388; assay: Antitumor activity against mouse P388 cells allografted in female CDF1 mouse assessed as change in body weight at 27 mg/kg, ip administered daily for 9 days as saline with Tween-80 solution starting 24 hrs after tumor inoculation; type: functional; conditions: route intraperitoneal
Outline: (§2)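 Ascitic fluid carrying P388 cells was inoculated ip. Compound was given ip in nine daily doses, starting 24 h after inoculation, in Klucel (hydroxypropylcellulose) suspension or in saline with Tween-80. Body-weight difference (treated minus control) was recorded on day 5. Survival was scored as %T/C of median survival time, and 30-day survival counted as cure.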

[3] = system: P388; assay: Antitumor activity against mouse P388 cells allografted in female CDF1 mouse assessed as change in body weight at 100 mg/kg, ip administered daily for 9 days as saline with Tween-80 solution starting 24 hrs after tumor inoculation; type: functional; conditions: route intraperitoneal; outline: as §2
[4] = system: P388; assay: Antitumor activity against mouse P388 cells allografted in female CDF1 mouse assessed as disease cures by measuring 30-days host survival at 200 mg/kg, ip administered daily for 9 days as saline with Tween-80 solution starting 24 hrs after tumor inoculation relative to control; type: functional; conditions: route intraperitoneal; outline: as §1
[5] = system: P388; assay: Antitumor activity against mouse P388 cells allografted in female CDF1 mouse assessed as change in body weight at 13.5 mg/kg, ip administered daily for 9 days as saline with Tween-80 solution starting 24 hrs after tumor inoculation; type: functional; conditions: route intraperitoneal; outline: as §2
[6] = system: Mus musculus; assay: Toxicity in female CDF1 mouse allografted with mouse P388 cells assessed as animal survival at 200 mg/kg, ip administered daily for 9 days as saline with Tween-80 solution starting 24 hrs after tumor inoculation; type: organism-based; parameters: dose 200 mg/kg, route intraperitoneal; conditions: in vivo
Outline: (§3)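 P-388 leukemia ascitic fluid implanted ip. Compound dosed ip in saline with Tween-80 vehicle, once daily for nine doses from 24 h after tumor inoculation. Acute toxicity scored as toxicity-day survivors per group. Survival was followed up to 30 days, with 30-day survival counted as "cure". Follows NCI screening protocols.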

[7] = system: P388; assay: Antitumor activity against mouse P388 cells allografted in female CDF1 mouse assessed as disease cures by measuring 30-days host survival at 13.5 mg/kg, ip administered daily for 9 days as saline with Tween-80 solution starting 24 hrs after tumor inoculation relative to control; type: functional; conditions: route intraperitoneal; outline: as §1
[8] = system: Mus musculus; assay: Toxicity in female CDF1 mouse allografted with mouse P388 cells assessed as animal survival at 27 mg/kg, ip administered daily for 9 days as saline with Tween-80 solution starting 24 hrs after tumor inoculation; type: organism-based; parameters: dose 27 mg/kg, route intraperitoneal; conditions: in vivo; outline: as §3
[9] = system: P388; assay: Antitumor activity against mouse P388 cells allografted in female CDF1 mouse assessed as disease cures by measuring 30-days host survival at 54 mg/kg, ip administered daily for 9 days as saline with Tween-80 solution starting 24 hrs after tumor inoculation relative to control; type: functional; conditions: route intraperitoneal; outline: as §1
[10] = system: P388; assay: Antitumor activity against mouse P388 cells allografted in female CDF1 mouse assessed as change in body weight at 400 mg/kg, ip administered daily for 9 days as saline with Tween-80 solution starting 24 hrs after tumor inoculation; type: functional; conditions: route intraperitoneal; outline: as §2
[11] = system: P388; assay: Antitumor activity against mouse P388 cells allografted in female CDF1 mouse assessed as change in body weight at 54 mg/kg, ip administered daily for 9 days as saline with Tween-80 solution starting 24 hrs after tumor inoculation; type: functional; conditions: route intraperitoneal; outline: as §2
[12] = system: Mus musculus; assay: Toxicity in female CDF1 mouse allografted with mouse P388 cells assessed as animal survival at 13.5 mg/kg, ip administered daily for 9 days as saline with Tween-80 solution starting 24 hrs after tumor inoculation; type: organism-based; parameters: dose 13.5 mg/kg, route intraperitoneal; conditions: in vivo; outline: as §3
[13] = system: Mus musculus; assay: Toxicity in female CDF1 mouse allografted with mouse P388 cells assessed as animal survival at 54 mg/kg, ip administered daily for 9 days as saline with Tween-80 solution starting 24 hrs after tumor inoculation; type: organism-based; parameters: dose 54 mg/kg, route intraperitoneal; conditions: in vivo; outline: as §3
[14] = system: P388; assay: Antitumor activity against mouse P388 cells allografted in female CDF1 mouse assessed as disease cures by measuring 30-days host survival at 27 mg/kg, ip administered daily for 9 days as saline with Tween-80 solution starting 24 hrs after tumor inoculation relative to control; type: functional; conditions: route intraperitoneal; outline: as §1
[15] = system: P388; assay: Antitumor activity against mouse P388 cells allografted in female CDF1 mouse assessed as disease cures by measuring 30-days host survival at 400 mg/kg, ip administered daily for 9 days as saline with Tween-80 solution starting 24 hrs after tumor inoculation relative to control; type: functional; conditions: route intraperitoneal; outline: as §1
[16] = system: P388; assay: Antitumor activity against mouse P388 cells allografted in female CDF1 mouse assessed as change in body weight at 200 mg/kg, ip administered daily for 9 days as saline with Tween-80 solution starting 24 hrs after tumor inoculation; type: functional; conditions: route intraperitoneal; outline: as §2
[17] = system: Mus musculus; assay: Toxicity in female CDF1 mouse allografted with mouse P388 cells assessed as animal survival at 400 mg/kg, ip administered daily for 9 days as saline with Tween-80 solution starting 24 hrs after tumor inoculation; type: organism-based; parameters: dose 400 mg/kg, route intraperitoneal; conditions: in vivo; outline: as §3
[18] = system: Mus musculus; assay: Toxicity in female CDF1 mouse allografted with mouse P388 cells assessed as animal survival at 100 mg/kg, ip administered daily for 9 days as saline with Tween-80 solution starting 24 hrs after tumor inoculation; type: organism-based; parameters: dose 100 mg/kg, route intraperitoneal; conditions: in vivo; outline: as §3

In the case of OCc1c(CO)c(-c2ccc(Cl)c(Cl)c2)n2c1CCC2, the T/C [1] is reported as 116%, the Activity [2] is reported as -0.3 g and the Activity [3] is reported as 0.5 g. The T/C [4] was 116%, the Activity [5] was 0 g and the Activity [6] was “Non-toxic”. For the same compound, the T/C [7] was 107%, the Activity [8] was “Non-toxic” and the T/C [9] was 109%. The Activity [10] was -1 g, the Activity [11] was -0.6 g and the Activity [12] was “Non-toxic”. For the same compound, the Activity [13] was “Non-toxic”, the T/C [14] was 109% and the T/C [15] was 127%. For the same compound, the Activity [16] was -0.9 g, the Activity [17] was “Non-toxic” and the Activity [18] was “Non-toxic”.
